Source: ChEMBL document CHEMBL1145272, “P2 pyridine N-oxide thrombin inhibitors: a novel peptidomimetic scaffold” (Bioorg Med Chem Lett, 2005)
pKi: −log10 of the molar value.

Assays:
Prothrombin = Prothrombin (Homo sapiens, UniProt P00734); experiment: Binding affinity against thrombin in human plasma; format: cell-free
[1] = Half-life in dog plasma; format: ADME, organism-based, Canis lupus familiaris
How it was run: (§1)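 Dogs were given the compound orally at 0.65, 0.7 or 0.95 mpk, with the dose differing by compound. Plasma was sampled to obtain the maximum concentration (Cmax, μM) and the plasma half-life (t1/2, h).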

[2] = Maximal plasma concentration in dogs after 0.95 mg/kg oral dose; format: ADME, organism-based, Canis lupus familiaris; set-up: dose 0.95 mg/kg, route oral; conditions: dog; how it was run: as §1
[3] = Maximal plasma concentration in dogs after 0.85 mg/kg oral dose; format: ADME, organism-based, Canis lupus familiaris; set-up: dose 0.85 mg/kg, route oral; conditions: dog
[4] = Maximal plasma concentration in dogs after 0.65 mg/kg oral dose; format: ADME, organism-based, Canis lupus familiaris; set-up: dose 0.65 mg/kg, route oral; conditions: dog; how it was run: as §1
[5] = Maximal plasma concentration in dogs after 0.7 mg/kg oral dose; format: ADME, organism-based, Canis lupus familiaris; set-up: dose 0.7 mg/kg, route oral; conditions: dog; how it was run: as §1

Row | Compound | pKi (Prothrombin) | also measured
1 | C[C@H](NC(=O)Cc1c(Cl)ccc(NCC(F)(F)c2ccccn2)[n+]1[O-])c1cc(Cl)ccc1CN | 8.49 | half-life [1]: 4.5 h; Cmax [2]: 2600 nM
2 | NCc1ccc(Cl)cc1C(CO)NC(=O)Cc1c(Cl)ccc(NCC(F)(F)c2ccccn2)[n+]1[O-] (centres undefined) | 9.32 | half-life [1]: 1.5 h; Cmax [3]: 340 nM
3 | N#Cc1ccc(NCC(F)(F)c2ccccn2)[n+]([O-])c1CC(=O)NCc1cc(Cl)ccc1CN | 12.00 | 
4 | N#Cc1ccc(NCC(F)(F)c2ccccn2)[n+]([O-])c1CC(=O)NCc1ncccc1-n1cncn1 | 9.64 | 
5 | N#Cc1ccc(NCC(F)(F)c2ccccn2)[n+]([O-])c1CC(O)NCc1ccccc1CN (centres undefined) | > 11.00 | 
6 | O=C(Cc1cccc(NCC(F)(F)c2ccccn2)[n+]1[O-])NCc1cc(Cl)ccc1-n1cnnn1 | 9.85 | 
7 | N#Cc1ccc(NCC(F)(F)c2ccccn2)[n+]([O-])c1CC(=O)NCc1ncccc1F | 8.82 | 
8 | N#Cc1ccc(N)[n+]([O-])c1CC(=O)NCc1cc(Cl)ccc1-n1cnnn1 | 7.74 | 
9 | NCc1ccc(Cl)cc1CNC(=O)Cc1c(Cl)ccc(NCC(F)(F)c2ccccn2)[n+]1[O-] | > 11.00 | 
10 | NCc1ccc(Cl)cc1CNC(=O)Cc1cccc(NCC(F)(F)c2ccccn2)[n+]1[O-] | 10.40 | 
11 | N#Cc1ccc(NCC(F)(F)c2ccccn2)[n+]([O-])c1CC(=O)NCc1cc(Cl)ccc1-n1cnnn1 | 11.70 | 

Second part, led by results:

Row | pKi (Prothrombin) | Compound | also measured
12 | 7.70 | C[C@H](N)c1ccc(Cl)cc1CNC(=O)Cc1c(Cl)ccc(NCC(F)(F)c2ccccn2)[n+]1[O-] | 
13 | 6.82 | N#Cc1ccc(NCC(F)(F)c2ccccn2)[n+]([O-])c1CC(=O)NCc1ccccc1 | 
14 | 8.22 | O=C(Cc1c(Cl)ccc(NCC(F)(F)c2ccccn2)[n+]1[O-])NCc1ncccc1F | 
15 | 9.40 | NCc1ccccc1CNC(=O)Cc1c(Cl)ccc(NCC(F)(F)c2ccccn2)[n+]1[O-] | half-life [1]: 1.5 h; Cmax [4]: 820 nM
16 | 6.59 | C[C@@H](NC(=O)Cc1c(Cl)ccc(NCC(F)(F)c2ccccn2)[n+]1[O-])c1cc(Cl)ccc1CN | 
17 | 9.35 | C[C@@H](N)c1ccc(Cl)cc1CNC(=O)Cc1c(Cl)ccc(NCC(F)(F)c2ccccn2)[n+]1[O-] | half-life [1]: 2 h; Cmax [5]: 100 nM
18 | 10.10 | N#Cc1ccc(NCC(F)(F)c2ccccn2)[n+]([O-])c1CC(O)NCc1cccc(Cl)c1 (centres undefined) | 
19 | 8.00 | N#Cc1ccc(N)[n+]([O-])c1CC(=O)NCc1cc(Cl)ccc1CN | 
20 | 7.59 | NCc1ccc(Cl)cc1CNC(=O)Cc1c(Cl)ccc(N)[n+]1[O-] | 
21 | 9.38 | [O-][n+]1c(NCC(F)(F)c2ccccn2)ccc(Cl)c1CC(O)NCc1cccc(Cl)c1 (centres undefined) | 
22 | 8.59 | O=C(Cc1c(Cl)ccc(NCC(F)(F)c2ccccn2)[n+]1[O-])NCc1ccccc1-n1cncn1 | 
23 | 10.30 | O=C(Cc1c(Cl)ccc(NCC(F)(F)c2ccccn2)[n+]1[O-])NCc1cc(Cl)ccc1-n1cncn1 | 
24 | 6.85 | Nc1ccc(Cl)c(CC(=O)NCc2cc(Cl)ccc2-n2cnnn2)[n+]1[O-] | 
25 | 8.60 | O=C(Cc1c(Cl)ccc(NCC(F)(F)c2ccccn2)[n+]1[O-])NCc1ncccc1-n1cncn1 | 
26 | 8.82 | O=C(Cc1cccc(NCC(F)(F)c2ccccn2)[n+]1[O-])NCc1cc(Cl)ccc1-n1cncn1 | 
